From ChEMBL document CHEMBL1641520, “Design, synthesis, and biological evaluation of novel water-soluble N-mustards as potential anticancer agents” (Bioorg Med Chem, 2011)
Active and inactive are the calls of the source. The calls are words filed in the database; no cut-off is given here.

What was measured:
[1] = tested on: CCRF-CEM; test: Cytotoxicity against human CCRF-CEM cells after 72 hrs by XTT assay; type: functional, cell-based
Method in brief: (§1)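 CCRF-CEM leukemia cells and their taxol- or vinblastine-resistant sublines given compound for 72 h. XTT read-out: after phenazine methosulfate–XTT, 6 h at 37 °C, absorbance at 450 and 630 nm. IC50 from median-effect analysis of dose-effect data at six or seven concentrations.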

[2] = tested on: CCRF-CEM; test: Cytotoxicity against taxol-resistant human CCRF-CEM cells after 72 hrs by XTT assay; type: functional, cell-based; method in brief: as §1
[3] = tested on: CCRF-CEM; test: Cytotoxicity against vinblastine-resistant human CCRF-CEM cells after 72 hrs by XTT assay; type: functional, cell-based; method in brief: as §1
[4] = tested on: CCRF-CEM; test: Selectivity ratio of IC50 for taxol-resistant human CCRF-CEM cells to IC50 for human CCRF-CEM cells; type: functional
[5] = tested on: CCRF-CEM; test: Selectivity ratio of IC50 for vinblastine-resistant human CCRF-CEM cells to IC50 for human CCRF-CEM cells; type: functional
[6] = Cytotoxicity against human H1299 cells after 72 hrs by alamar blue assay; type: functional, cell-based; conditions: NCI-H1299, 72 h
Method in brief: (§2)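 H1299, PC3, CL1-0, CL1-5 and MCF-7 cells exposed to compound for 72 h. Alamar blue added, then 6 h at 37 °C; absorbance at 570 and 600 nm. IC50 from median-effect analysis of dose-effect data at six or seven concentrations.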

[7] = Cytotoxicity against human CL1-5 cells after 72 hrs by alamar blue assay; type: functional, cell-based; conditions: CL1-5, 72 h; method in brief: as §2
[8] = tested on: PC-3; test: Cytotoxicity against human PC3 cells after 72 hrs by alamar blue assay; type: functional, cell-based; conditions: PC-3, 72 h; method in brief: as §2
[9] = tested on: HCT-116; test: Cytotoxicity against human HCT116 cells after 72 hrs by SRB assay; type: functional, cell-based; conditions: HCT-116, 72 h
Method in brief: (§3)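 MX-1 breast and HCT-116 colon carcinoma cells exposed to compound for 72 h; growth measured by sulforhodamine B assay. IC50 from median-effect analysis of dose-effect data at six or seven concentrations.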

[10] = tested on: MX1; test: Cytotoxicity against human MX1 cells after 72 hrs by SRB assay; type: functional, cell-based; conditions: MX1, 72 h; method in brief: as §3
[11] = tested on: MCF7; test: Cytotoxicity against human MCF7 cells after 72 hrs by alamar blue assay; type: functional, cell-based; conditions: MCF7, 72 h; method in brief: as §2
[12] = Cytotoxicity against human CL1-0 cells after 72 hrs by alamar blue assay; type: functional, cell-based; conditions: CL1-0, 72 h; method in brief: as §2
[13] = tested on: Nucleic Acid; test: Binding affinity to Escherichia coli plasmid EGFP-N1 DNA at 1 to 10 uM after 22 hrs by alkaline agarose gel shift assay; type: nucleic-acid assay
Method in brief: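 Purified pEGFP-N1 plasmid DNA (1500 ng) incubated with compound (1–20 µM) in 3 mM NaCl/1 mM sodium phosphate pH 7.4/1 mM EDTA for 2 h at 37 °C. Linearized with BamHI, ethanol-precipitated, denatured in 0.5 N NaOH-10 mM EDTA. Run on 0.8% alkaline agarose gel at 4 °C, 18 V for 22 h. Ethidium bromide stain; cross-linked double-stranded DNA scored against single-stranded DNA.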

[14] = tested on: U-87MG ATCC; conditions: Homo sapiens, 80 mg/kg

SMILES | IC50 [1] [µM] | IC50 [2] [µM] | IC50 [3] [µM] | Ratio IC50 [4] | Ratio IC50 [5] | IC50 [6] [µM] | IC50 [7] [µM] | IC50 [8] [µM] | IC50 [9] [µM] | IC50 [10] [µM] | IC50 [11] [µM] | IC50 [12] [µM] | Activity [13] | inhibition [14]
O=C(Nc1ccc(N(CCCl)CCCl)cc1)Nc1cccc(OCCN2CCCCC2)c1 | 0.19 | 0.57 | 0.73 | 3 | 3.8 | 1.52 | 3.25 | 1.13 | 0.27 | 0.19 | 1.82 | 2.73 |  | 
Cl.O=C(Nc1ccc(N(CCCl)CCCl)cc1)Nc1cccc(C(=O)NCCN2CCCCC2)c1 | 0.27 | 4.62 | 10.5 | 17 | 43.7 | 6.22 | 4.64 | 1.7 | 0.31 | 0.73 | 1.18 | 8.67 | Active | 
O=C(Nc1ccc(N(CCCl)CCCl)cc1)Nc1cccc(OCCN2CCCC2)c1 | 0.35 | 1.2 | 4.2 | 3.5 | 12.1 |  |  |  |  |  |  |  |  | 
Cl.O=C(Nc1ccc(C(=O)NCCN2CCCC2)cc1)Nc1ccc(N(CCCl)CCCl)cc1 | 0.27 | 19.7 | 30.8 | 71.8 | 112.5 |  |  |  | 0.36 | 2.33 |  |  |  | 
Cl.O=C(Nc1ccc(OCCN2CCOCC2)cc1)Nc1ccc(N(CCCl)CCCl)cc1 | 0.35 | 0.84 | 0.64 | 2.4 | 1.8 |  |  |  |  |  |  |  |  | 
O=C(Nc1ccc(N(CCCl)CCCl)cc1)Nc1cccc(OCCN2CCOCC2)c1 | 0.41 | 0.73 | 1.13 | 1.8 | 2.8 |  |  |  |  |  |  |  |  | 
CC[C@]1(O)C[C@@H]2CN(CCc3c([nH]c4ccccc34)[C@@](C(=O)OC)(c3cc4c(cc3OC)N(C)[C@H]3[C@@](O)(C(=O)OC)[C@H](OC(C)=O)[C@]5(CC)C=CCN6CC[C@]43[C@@H]65)C2)C1 [VINBLASTINE] | 0.0007 | 0.08 |  | 106.2 | 679.5 |  |  |  |  |  |  |  |  | 
CN(C)CCCNC(=O)c1ccc(NC(=O)Nc2ccc(N(CCCl)CCCl)cc2)cc1.Cl | 0.26 | 20.4 | 32.8 | 77.5 | 124.8 | 12.7 | 9.79 | 5.25 | 4.54 | 1.11 | 5.17 | 16.2 |  | 
CN(C)CCCOc1ccc(NC(=O)Nc2ccc(N(CCCl)CCCl)cc2)cc1.Cl | 0.12 | 1.36 | 1.26 | 11.8 | 10.9 | 9.79 | 5.11 | 0.94 | 0.29 | 0.26 | 1.32 | 7.09 | Active | 
O=P1(N(CCCl)CCCl)NCCCO1 (stereo not drawn) |  |  |  |  |  |  |  |  |  |  |  |  |  | Active
Cl.O=C(Nc1ccc(OCCN2CCCCC2)cc1)Nc1ccc(N(CCCl)CCCl)cc1 | 0.12 | 0.5 | 0.72 | 4.02 | 7.47 | 1.84 | 4.75 | 0.93 | 0.27 | 0.15 | 1.24 | 2.87 | Active | 
Cl.O=C(Nc1ccc(C(=O)N2CCC(N3CCCCC3)CC2)cc1)Nc1ccc(N(CCCl)CCCl)cc1 | 0.22 | 20.5 | 32.2 | 91.4 | 143.7 | 9.63 | 8.51 | 1.91 | 0.64 | 3.64 | 1.54 | 15.8 |  | 
Cl.O=C(Nc1ccc(OCCN2CCCC2)cc1)Nc1ccc(N(CCCl)CCCl)cc1 | 0.14 | 1.57 | 2.05 | 11.5 | 15 | 2.25 | 5.92 | 1.78 | 0.7 | 0.49 | 1.84 | 3.01 |  | 
CN(C)CCCNC(=O)c1cccc(NC(=O)Nc2ccc(N(CCCl)CCCl)cc2)c1.Cl | 0.29 | 21.2 | 44 | 9.4 | 151.8 |  |  |  | 0.85 | 2.33 |  |  |  | 
Cl.O=C(Nc1ccc(N(CCCl)CCCl)cc1)Nc1cccc(C(=O)NCCN2CCCC2)c1 | 0.34 | 25.2 | 36.6 | 73.7 | 106.9 |  |  |  | 0.47 | 2.17 |  |  |  | 
CN(C)CCOc1cccc(NC(=O)Nc2ccc(N(CCCl)CCCl)cc2)c1 | 1.32 | 0.81 | 1.48 | 0.6 | 1.1 |  |  |  |  |  |  |  |  | 
CN(C)CCOc1ccc(NC(=O)Nc2ccc(N(CCCl)CCCl)cc2)cc1.Cl | 0.1 | 1.5 | 1.19 | 7.6 | 6.02 | 4.38 | 3.01 | 1.67 | 0.27 | 0.28 | 1.25 | 4.07 |  | 
Cl.O=C(Nc1ccc(C(=O)NCCN2CCCCC2)cc1)Nc1ccc(N(CCCl)CCCl)cc1 | 0.36 | 15 | 24.3 | 41.8 | 67.8 |  |  |  | 0.91 | 4.4 |  |  |  | 
Cl.O=C(Nc1ccc(C(=O)NCCN2CCOCC2)cc1)Nc1ccc(N(CCCl)CCCl)cc1 | 0.73 | 19.8 | 29.8 | 27.1 | 16.8 |  |  |  | 2.74 | 3.39 |  |  |  | 
CN(C)CCNC(=O)c1ccc(NC(=O)Nc2ccc(N(CCCl)CCCl)cc2)cc1.Cl | 0.23 | 4.8 | 6.74 | 21.1 | 29.6 |  |  |  | 0.39 | 1.09 |  |  |  | 
CN(C)CCCOc1cccc(NC(=O)Nc2ccc(N(CCCl)CCCl)cc2)c1 | 0.32 | 2.05 | 2.37 | 6.4 | 7.4 |  |  |  |  |  |  |  |  | 
Cl.O=C(Nc1ccc(N(CCCl)CCCl)cc1)Nc1cccc(C(=O)NCCN2CCOCC2)c1 | 0.58 | 8.16 | 16.3 | 14.1 | 28.1 |  |  |  | 1.21 | 1.45 |  |  |  | 
CC(=O)O[C@H]1C(=O)[C@@]2(C)[C@H]([C@H](OC(=O)c3ccccc3)[C@]3(O)C[C@H](OC(=O)[C@H](O)[C@@H](NC(=O)c4ccccc4)c4ccccc4)C(C)=C1C3(C)C)[C@]1(OC(C)=O)CO[C@@H]1C[C@@H]2O [PACLITAXEL] | 0.003 |  |  | 330 | 980 |  |  |  |  |  |  |  |  | 
Cl.O=C(Nc1ccc(N(CCCl)CCCl)cc1)Nc1cccc(C(=O)N2CCC(N3CCCCC3)CC2)c1 | 0.28 | 12.2 | 20 | 43.5 | 71.6 | 11.5 | 8.09 | 3.19 | 0.81 | 2.24 | 3.09 | 6.23 |  | 
